High-throughput results deposited in PubChem BioAssay by The Scripps Research Institute Molecular Screening Center.
The list is not random: actives were taken first. Their share in the collection is about 1.8%.
NPY-Y1 PAM-ag: human NPY-Y1 potentiation or agonism, primary screen; P25929; NPY-Y1 expressing cells, potentiator/agonist activation; actives 0.37% (n = 220,000); AID 1304; activation, % at 3.6 µM; in the data active = activation above about 33%, passing the limit was not always enough;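 also: cells stimulated with NPY at EC10 then isoproterenol at EC100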
Target sequence (P25929 whole entry, looked up): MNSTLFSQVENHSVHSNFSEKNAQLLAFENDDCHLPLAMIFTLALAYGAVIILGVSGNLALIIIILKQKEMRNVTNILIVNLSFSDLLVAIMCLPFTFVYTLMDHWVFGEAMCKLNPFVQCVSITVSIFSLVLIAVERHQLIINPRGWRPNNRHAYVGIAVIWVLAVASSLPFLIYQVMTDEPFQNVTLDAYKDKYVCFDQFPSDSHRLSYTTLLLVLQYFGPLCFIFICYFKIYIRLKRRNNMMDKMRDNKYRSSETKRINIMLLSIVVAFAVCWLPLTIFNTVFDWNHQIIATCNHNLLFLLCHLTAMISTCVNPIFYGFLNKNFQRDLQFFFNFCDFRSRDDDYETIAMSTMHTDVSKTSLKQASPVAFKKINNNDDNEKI
NPY-Y2 PAM-ag: potentiates or activates human NPY-Y2 receptor | P49146 | actives 0.45% (n = 220,000) | activation, % at 3.6 µM | cells expressing NPY-Y2, potentiator/agonist read-out; in the data active = activation above about 27%;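 also: cells stimulated with NPY near EC25 plus isoproterenol at EC100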
Target sequence (P49146 whole entry, looked up): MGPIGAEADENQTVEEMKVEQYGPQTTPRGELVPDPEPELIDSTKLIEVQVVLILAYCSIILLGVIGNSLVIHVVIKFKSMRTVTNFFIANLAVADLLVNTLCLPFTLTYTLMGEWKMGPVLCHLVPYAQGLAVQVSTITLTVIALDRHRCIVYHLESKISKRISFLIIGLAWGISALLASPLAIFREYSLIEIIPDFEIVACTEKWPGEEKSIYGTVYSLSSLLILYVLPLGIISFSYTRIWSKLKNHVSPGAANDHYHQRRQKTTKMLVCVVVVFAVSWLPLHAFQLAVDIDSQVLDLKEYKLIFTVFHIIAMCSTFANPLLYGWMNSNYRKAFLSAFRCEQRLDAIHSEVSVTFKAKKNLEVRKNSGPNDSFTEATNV
NPY Y2 blocker: antagonists of human neuropeptide Y receptor Y2 | NPY-Y2 expressing cells, antagonist mode | inhibition, % at 2.7 µM | actives 0.99% (n = 140,000) | AID 793; in the data active = inhibition above about 17%
NPY Y1 blocker: NPY-Y1 (human) receptor antagonism; HEK293-CNG Y1 cells, membrane potential fluorescence; NPY at EC95, then isoproterenol; actives 1% (n = 200,000); inhibition, % at 3.6 µM; P25929;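 active = inhibition above the campaign mean inhibition of all tested compounds plus 3 SD, cut at about 20% in these data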
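material = HEK293 cells with Y1 receptor plus CNG channel | also added = NPY 25 nM then isoproterenol 1 µM plus Ro 20-1724 25 µM | schedule = dye 3 h, compound 60 min room temperature, stimulation 45 min | measured by = membrane potential fluorescence | benchmarks = high control isoproterenol alone, low control NPY with isoproterenol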
NPY-Y2 pot conf: confirmation of human NPY-Y2 receptor potentiators or agonists | shares compounds with NPY-Y2 PAM-ag | cell-based NPY-Y2 potentiator/agonist assay | activation, % at 3.6 µM | actives 20% (n = 450) | AID 1539; in the data active = activation above about 33%
NPY-Y1 counter: potentiates or activates NPY-Y1, counter-screen for NPY-Y2 hits | shares compounds with NPY-Y2 PAM-ag | Y1 HEK293-CNG cells, membrane potential fluorescence | activation, % at 3.6 µM | actives 20% (n = 450) | AID 1651; in the data active = activation above about 45%;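 also: cells stimulated with submaximal NPY then isoproterenol with phosphodiesterase inhibitor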
NPY-Y1 agonist 2: activates human NPY-Y1, counter-screen for NPY-Y2 potentiators; shares compounds with NPY-Y2 PAM-ag; HEK293 Y1-CNGC, membrane potential fluorescence, agonism; activation, % at 3.6 µM; actives 37% (n = 450); AID 1702;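 active = activation above the mean of DMSO-only control wells plus 3 SD, cut at about 18% in these data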;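 also: cells stimulated with 1 µM isoproterenol plus the PDE inhibitor Ro 20-1724; Y1 agonists lower the membrane potential dye signal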
CNGC inhibitor: counter-screen for NPY-Y2 potentiators: inhibitors of CNG channel activity; shares compounds with NPY-Y2 PAM-ag; HEK293-CNG parental, isoproterenol cAMP, membrane potential fluorescence; inhibition, % at 3.6 µM; actives 32% (n = 450);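 active = inhibition above the control-well mean plus 3 SD of those wells, cut at about 22% in these data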
NPY-Y2 ag 2: counter-screen for NPY-Y2 potentiators: agonists of human NPY-Y2; shares compounds with NPY-Y2 PAM-ag; HEK293 Y2/CNGC cells, membrane potential fluorescence, agonist mode; activation, % at 3.6 µM; actives 56% (n = 450); AID 1710;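 active = activation above the mean of solvent-only control wells plus 3 SD, cut at about 10% in these data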;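 also: cells stimulated by isoproterenol with no NPY added so direct agonism is tested; agonism lowers probe fluorescence through less cAMP and CNG channel opening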
Numbers stand for hits; . = inactive; / = not tested or not shown.

SMILES | NPY-Y1 PAM-ag | NPY-Y2 PAM-ag | NPY Y2 blocker | NPY Y1 blocker | NPY-Y2 pot conf | NPY-Y1 counter | NPY-Y1 agonist 2 | CNGC inhibitor | NPY-Y2 ag 2
COc1ccc(C(=O)C2CCCN(Cc3cccn3-c3nccs3)C2)cc1F (configuration not stated) | . | . | / | . | / | / | / | / | /
Cc1ccc(C(=O)COC(=O)CNS(=O)(=O)c2ccccc2)cc1[N+](=O)[O-] | . | . | . | . | / | / | / | / | /
COc1cc2c(cc1OC)C(C1C(=O)CC(C)CC1=O)N(C(=O)CCl)CC2 (configuration not stated) | . | . | . | . | / | / | / | / | /
Cc1cc(C)cc(NC(=S)N2CCC(N(C)CC3CCCO3)CC2)c1 (configuration not stated) | . | 31 | / | . | . | . | . | . | .
Cc1ccccc1Nc1c(-c2ccc(N3CCOCC3)cc2)nc2cnccn12 | . | 39 | / | / | 68 | 76 | 52 | 48 | 68
COC(=O)c1cc(-c2ccccc2)n(CC(=O)O)c1C | . | . | . | . | / | / | / | / | /
CCc1nc(NCC(C)C)c(C#N)c2c1COC(C)(C)C2 | . | 38 | . | . | . | . | . | . | .
O=C(Cn1cnc2ccccc21)OCC(=O)N1CCc2ccccc2C1 | . | . | . | . | / | / | / | / | /
N#Cc1sc2nc(N3CCCCC3)c3c(c2c1N)CCCC3 | . | . | . | . | / | / | / | / | /
COC(=O)CCSc1cc(NCCOC(C)=O)c([N+](=O)[O-])c2nonc12 | . | 43 | . | . | . | . | . | . | .
Clc1ccc(-c2csc(Nc3cccnc3)n2)cc1 | . | . | / | / | / | / | / | / | /
CCC(C)(C)n1nnnc1C(c1ccc2ncccc2c1)N1CCN(c2ccc(O)cc2)CC1 (configuration not stated) | . | . | / | / | / | / | / | / | /
O=c1[nH][nH]c2ccccc2c1=O | . | 87 | / | / | . | . | . | . | .
Fc1nc(F)c(F)c(NCCCNc2c(F)c(F)nc(F)c2F)c1F | . | 28 | / | . | . | . | 25 | 23 | 32
Cc1oc(-c2ccc(Cl)cc2)nc1CN1CCC(C(=O)N2CCc3ccccc3C2)CC1 | . | . | . | . | / | / | / | / | /
O=C(NNC(=S)NCc1ccccc1)c1ccc2c(c1)OCO2 | . | . | . | . | / | / | / | / | /
COc1ccc(C(=O)NC(=S)N2CCN(C)CC2)cc1Br | . | . | / | . | / | / | / | / | /
N#C/C(=N\Nc1ccc(Cl)cc1)C(=O)c1ccccc1 | . | 47 | . | . | . | . | . | . | 20
O=C1NC(Cc2c[nH]c3ccccc23)C(=O)N1Cc1ccc(CN2C(=O)NC(Cc3c[nH]c4ccccc34)C2=O)cc1 (configuration not stated) | . | . | / | . | / | / | / | / | /
CCOC(=O)N1CCN(CC(O)COCC2=CCC3CC2C3(C)C)CC1 (configuration not stated) | . | 43 | . | . | . | . | . | . | .
CCc1ccccc1N(C1=NCCCS1)S(=O)(=O)c1ccc(C(C)(C)C)cc1 | . | . | . | . | / | / | / | / | /
CC(=O)CC(C)(C)NC(C)=S | . | . | / | / | / | / | / | / | /
CCOC(=O)C1=C(CS(=O)(=O)c2ccc(F)c(C)c2)NC(=O)NC1c1ccc(O)c(O)c1 (configuration not stated) | . | . | . | . | / | / | / | / | /
O=c1c2ccccc2[nH]c2ccccc12 | . | . | . | . | / | / | / | / | /
CCOc1nc(SCCOc2ccc(C)cc2)nc(N(C)C)n1 | . | . | . | . | / | / | / | / | /
SMILES | NPY-Y1 PAM-ag | NPY-Y2 PAM-ag | NPY Y2 blocker | NPY Y1 blocker | NPY-Y2 pot conf | NPY-Y1 counter | NPY-Y1 agonist 2 | CNGC inhibitor | NPY-Y2 ag 2
CCC(NC(C)C)C(O)c1ccc(O)c(O)c1 (configuration not stated) | . | 65 | . | . | 53 | 51 | 67 | 53 | 41
O=c1c2c3c(sc2nc2n1CCCCC2)CCCCC3 | . | . | . | . | / | / | / | / | /
CC(=O)c1c(C)[nH]c(C(=O)OCCCCN2C(=O)c3ccccc3C2=O)c1C | . | 39 | . | . | . | . | . | . | 22
Cc1ccc(N2C(SCC(=O)O)=NC(=Nc3cccc(C)c3)C23CCCC3)cc1 | . | 70 | / | . | . | . | . | . | .
O=C(Nc1ccccc1N1CCOCC1)c1ccc2nc[nH]c2c1 | . | 41 | / | . | . | . | . | . | .
CCOC(=O)c1c(NC(=O)c2nn(C)cc2[N+](=O)[O-])sc(C)c1C | . | . | / | . | / | / | / | / | /
COc1ccc(CNC(=O)c2cc(C)nn2-c2ccccc2)cc1 | . | . | / | / | / | / | / | / | /
Oc1ccccc1Nc1nc(NCc2ccccc2)c2ccccc2n1 | . | 36 | / | . | 47 | 56 | 45 | 48 | 45
CS(=O)(=O)N1CCc2cc(-c3csc(NC(=O)Cc4cccs4)n3)ccc21 | . | 36 | . | . | . | . | . | . | .
O=[N+]([O-])c1cc([N+](=O)[O-])c2c(=Nc3ccccc3)n(-c3ccccc3)n(O)c2c1 | . | 46 | / | . | 47 | 52 | 47 | 34 | 65
O=C(CCc1nc(-c2cccs2)no1)NCc1ccc(F)cc1Cl | . | . | . | . | / | / | / | / | /
O=S(=O)(N1CCCCC1)n1c(Cc2ccccc2)nc2ccccc21 | . | . | . | . | / | / | / | / | /
Cc1ccc(NS(=O)(=O)c2cccc(C(=O)Nc3c(C)n(C)n(-c4ccccc4)c3=O)c2)cc1 | . | 58 | / | / | . | . | . | . | .
CCn1c(=NC(=O)CSC(C)=O)sc2cc(OC)ccc21 | . | 34 | . | . | . | . | 43 | 29 | 41
S=c1[nH]nc(Cc2noc3ccccc23)n1-c1ccccc1 | . | . | / | . | / | / | / | / | /
Cc1nn(-c2ccccc2)nc1C(=O)c1c(C)[nH]n(-c2ccccc2)c1=O | . | 65 | / | / | . | . | . | . | .
CCCN1C2CCCC1CC(NC(=O)Nc1ccc(C(C)C)cc1)C2 (configuration not stated) | . | 34 | . | . | . | . | 19 | 28 | 24
O=C1Nc2ccccc2N=C(c2ccccc2)c2ccccc21 | . | 41 | / | / | . | . | . | . | .
COCCNC(=O)CN1C(=O)CSc2cc(S(=O)(=O)N3CCCCCC3)ccc21 | . | 97 | . | . | . | . | . | . | .
COc1ccc(S(=O)(=O)Nc2ccc(S(=O)(=O)Nc3ccc(F)cc3)cc2)cc1C | . | 34 | . | . | . | . | 27 | 23 | 21
CCC(C)(C)NC(=O)C(c1cccn1C)N(Cc1ccccc1)C(=O)Cn1nnc2ccccc21 (configuration not stated) | . | 61 | . | . | . | . | . | . | .
O=C(Nc1ccccc1N1CCOCC1)c1cccc(F)c1 | . | . | / | . | / | / | / | / | /
COc1nc(-c2ccccc2)ccc1-c1noc(-c2ccco2)n1 | . | . | . | . | / | / | / | / | /
Cn1c(=O)n(Cc2ccccc2Br)c2ccccc21 | . | . | / | . | / | / | / | / | /
O=C(Cn1cnc([N+](=O)[O-])c1)Nc1cc(Oc2ccc(Cl)cc2Cl)cc([N+](=O)[O-])c1 | . | 34 | . | . | 35 | . | 31 | 40 | 52
CCN(CC)CC(O)Cn1c2ccccc2c2ccccc21 (configuration not stated) | . | 38 | . | . | 38 | . | 29 | . | 41
